Hits are enriched below; roughly 6% of the tested compounds scored in any of these assays.
E coli WT exp – growth inhibitors of wild-type E. coli, primary screen, strain BW25113, expanded library, OD600 | AID 710, 2007 | hit rate 0.15% among 98,000 | OD600 absorbance | growth inhibition, % at 100 µM;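 active = growth inhibition above about 50% at one test dose, limit read from the data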;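 also: growth measured after 20 h incubation at 37 °C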
PostGolgi yeast – phenotypic screen on post-Golgi transport, primary screen | post-Golgi transport phenotypic cell assay | hit rate 0.9% among 98,000 | inhibition, % at 10 µM;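 also: yeast cells grown in 1536-well plates; yeast grown about 18 h at 30C before absorbance read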
PostGolgi ctrl – growth inhibition of yeast control strain, primary screen, counter-screen for post-Golgi transport modulator project. efflux-deficient yeast background strain, growth absorbance A615, 16 h. inhibition, % at 10 µM. hit rate 5% among 98,000. AID 738, 2007
EphB4 antag – EphB4-ephrin-B2 interaction antagonists, primary screen, biochemical, TNYL-RAW peptide probe, fluorescence polarization; hit rate 0.15% among 97,000; inhibition, % at 7 µM; Ephrin type-B receptor 4 (Homo sapiens), P54760; EphB4 LBD / TNYL-RAW-Alexa532 peptide;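 active = inhibition above the screen-wide mean inhibition plus 3 SD, cut at about 15% in these data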
tolC growth inh – growth inhibitors of E. coli tolC mutant, primary screen, strain BW25113 ΔtolC::kan, 384-well; OD615; growth inhibition, % at 10 µM (by protocol); hit rate 2.2% among 65,000; AID 573, 2007;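 active = growth inhibition at or above a cutoff equal to the mean over every tested compound plus 3 SD, cut at about 60% in these data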;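 also: growth measured after 20 h incubation at 37 °C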
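Test system: E. coli BW25113 ΔtolC::kan bacteria | Medium: Kanamycin-containing LB broth (50 µg/mL) | Dosing: One dose of 10 µM final | Times: 20 h incubation with compound, 37 °C | Detection: Optical density read at 615 nm | Read-out basis: Percent growth inhibition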
Large screens that a line does not name were inactive. Rule as the data show it, unless noted: active = inhibition above about 30%; inactive = the rest.

Cc1nnc(NC(=O)Oc2ccccc2)s1	none
CCCCNC(=O)c1onc(CSc2ccc(Cl)cc2)c1C(=O)O	none (no result: tolC growth inh)
O=C(N/N=C/c1ccc(O)c(O)c1)c1ccc(CSc2cccc3cccnc23)cc1	none (no result: tolC growth inh)
CC(C(=O)NC1CCCC1)N(C(=O)c1ccc(-c2ccccc2)[nH]1)c1ccccc1F (centres undefined)	none (no result: tolC growth inh)
CCN(Cc1cc2ccccc2[nH]c1=O)S(=O)(=O)c1ccccc1	PostGolgi ctrl 30
C=CCc1c(C)nc(N)[nH]c1=O	none (no result: E coli WT exp, PostGolgi yeast, PostGolgi ctrl, tolC growth inh)
Cc1cc(-c2nnc3n2N=C(c2ccc(-c4ccccc4)cc2)CS3)n[nH]1	tolC growth inh 92.0
Cc1nc(N2CCN(C(=O)c3ccc(Cl)cc3)CC2)c(C#N)c2c1COC(C)(C)C2	none
Cc1n[nH]c(C)c1C(=O)CC1(O)C(=O)N(Cc2ccccc2)c2ccc(Br)cc21 (centres undefined)	PostGolgi ctrl 30.4 (no result: tolC growth inh)
CC(C(=O)N(C1CC1)C1(C(=O)Nc2ccccc2)CCCC1)N1C(=O)c2ccccc2C1=O (centres undefined)	PostGolgi ctrl 45 (no result: EphB4 antag)
CCOc1ccc(C)cc1S(=O)(=O)n1ccc(C)n1	none
CCN(CC)C(=S)Sc1c(-c2ccccc2)c2cc(Cl)ccc2[nH]c1=O	PostGolgi ctrl 32 (no result: tolC growth inh)
Fc1ccc(-c2nnc3ccc(N4CCc5ccccc5C4)nn23)cc1	PostGolgi ctrl 58.8
CCOC(=O)C(C)Sc1cc(CS(=O)(=O)c2ccccc2)nc(-c2ccccc2)n1 (centres undefined)	none (no result: tolC growth inh)
Cc1ccc(-c2cc(C(F)F)n3ncc(C(=O)N4CCN(c5cccc(C)c5C)CC4)c3n2)cc1	none (no result: tolC growth inh)
CCOC(=O)c1cnc(-n2nc(C)cc2C)nc1Nc1ccccc1OC	none (no result: tolC growth inh)
N#Cc1c(SCC(N)=O)nc2c(c1-c1ccc(OCc3ccccc3)cc1)CCCC2	none (no result: E coli WT exp, PostGolgi yeast, PostGolgi ctrl, tolC growth inh)
CCn1c(O)c(/C=N/n2cnnc2)sc1=S	PostGolgi ctrl 30.5
CCOC(=O)c1nnc(-c2ccc(C)cc2)nc1Sc1ccc(Cl)cc1	none (no result: tolC growth inh)
COc1ccc(-c2oc(NC(=O)CSc3ncn[nH]3)c(C#N)c2-c2ccc(OC)cc2)cc1	none (no result: tolC growth inh)
COC(=O)CSc1nc2cc3c(cc2cc1C)OCCO3	PostGolgi ctrl 36
COC(=O)c1cc(NC(=O)Nc2cccc(Cl)c2)ccc1Cl	PostGolgi ctrl 41 (no result: tolC growth inh)
C=CCNc1oc(/C=C/c2ccccc2)nc1C#N	none (no result: tolC growth inh)
Cc1cc(Br)ccc1NCc1ccccn1	none (no result: tolC growth inh)
COC(=O)c1cc(OC)c(OC)cc1NC(=O)CSc1nnnn1Cc1ccccc1	PostGolgi ctrl 38
O=C(O)CCSc1nc(C(F)(F)F)cc(=O)n1-c1ccccc1	PostGolgi ctrl 30.5 (no result: tolC growth inh)
CCOC(=O)c1sc(NC(=O)c2ccc(CC)s2)nc1C	none
CC(=O)N1CN(Cc2ccccn2)Cc2c1sc1c2CCCC1	PostGolgi ctrl 36
Cc1sc(NC(=S)NC(=O)C(C)(C)C)c(C(N)=O)c1C	none (no result: tolC growth inh)
Cn1c(=O)n(CCc2ccccc2)c(=O)c2c1nc1n2CCCN1c1ccc(F)cc1	none (no result: E coli WT exp, PostGolgi yeast, PostGolgi ctrl, EphB4 antag)
COc1ccc(C(=O)N2c3ccc(F)cc3CCC2C)cc1OC (centres undefined)	PostGolgi ctrl 37.5
O=S(=O)(c1cccc(-c2nc3ccccc3s2)c1)N1CCCC1	PostGolgi ctrl 34
O=S(=O)(c1ccc(Oc2ccc(Br)cc2F)nc1)N1CCCCC1	PostGolgi ctrl 37
COc1ccc(/C=N/NC(=O)COc2ccccc2-c2ccccc2)cc1	PostGolgi ctrl 55.5 (no result: tolC growth inh)
CCc1ccccc1NS(=O)(=O)c1ccc(SC)cc1	tolC growth inh 72.5
COc1ccccc1OCCn1cc(C(=O)c2ccco2)c2ccccc21	PostGolgi yeast 35.2
CCc1ccccc1NC(=O)CSc1nnc(Cn2nnc3ccccc32)n1C	none (no result: E coli WT exp, PostGolgi yeast, PostGolgi ctrl, tolC growth inh)
Cc1ccc(-c2cccc(NC(=O)C3C4C=CC(C4)C3C(=O)O)c2)o1 (centres undefined)	none (no result: tolC growth inh)
c1cncc(-c2nc(-c3cccs3)cs2)c1	none
Cc1nnc(NC(=O)c2ccc(Br)cc2)s1	none (no result: tolC growth inh)
c1ccc(Cn2nnnc2C(c2cccs2)N2CCCCCC2)cc1 (centres undefined)	tolC growth inh 77
CN1CCN(C2=C(Cl)C(=O)N(c3ccc(Cl)cc3)C2=O)CC1	PostGolgi ctrl 31 (no result: EphB4 antag)
Cc1ccc(NC(=O)CSc2nc3ccccc3c(=O)n2CCCN2CCCCC2)cc1C	none (no result: tolC growth inh)
Fc1ccc(NCc2nnc(SCc3nnc(-c4ccccc4)o3)n2Cc2ccccc2)cc1	PostGolgi yeast 46

Screening data as filed in PubChem.
